CYP2C19 act – cytochrome P450 2C19 (human) activation. recombinant CYP2C19, luciferin-H EGE luminescence; active compounds read high; 0 = fully inhibited enzyme, 1 = untreated enzyme. activation factor at 5 µM. 96,000 tested, under 10 active;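 active means activation factor of at least 2 at 5 µM in the primary screen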;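 further: 0 = wells with 2.5 mM tranylcypromine and 1 = vehicle-only wells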
CYP2C9 activ – activators of human CYP2C9 | 1.4% of 96,000 active | AID 1024 | recombinant CYP2C9, luciferin-H conversion, luminescence; active compounds read high; factor 1 = untreated enzyme, 0 = blocked | activation factor at 5 µM;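 active means activation factor of 2 or more for CYP2C9 at a 5 µM dose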;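 further: 0 = sulfaphenazole-blocked wells and 1 = vehicle-only wells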
CYP2C9 inh – inhibitors of human CYP2C9. CYP2C9 Supersomes, luciferin-H conversion, luminescence. 20% of 96,000 active. inhibition, % at 5 µM;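 active means blocking of liver enzyme CYP2C9 beyond about 50% at 5 µM, limit read from the data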
Cav32 inh – blocks human Cav3.2 T-type calcium channel; Cav3.2-expressing cells, Fluo-4 calcium fluorescence FDSS; active compounds read low; 4% of 100,000 active; B-score at 10 µM;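 active means single-dose well whose peak fluorescence ratio is a statistical outlier from its plate by either plate-standardised score or position-corrected B-score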
HIV Rev-RRE inh – HIV Rev-RRE protein-RNA interaction inhibition. AID 704. inhibition, % at 8 µM. Rev peptide-RRE RNA binding, FRET. 0.79% of 97,000 active. P05866;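 active means inhibition above the screen-wide mean plus 3 SD, cut at about 35% in these data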;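 further: 0% = median DMSO wells and 100% = median Neomycin B control wells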
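Assay system: Rev peptide and RRE RNA, both fluorescently labelled; times: 5 min preincubation and 15 min binding, 25 °C; detection: FRET, ex 480 nm, em 540 and 671 nm; read-out basis: % inhibition from 671/540 nm acceptor-to-donor ratio, scaled between controls; benchmarks: DMSO low control, neomycin B high control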
CYP2C19 inh – inhibitors of human CYP2C19; P33261; CYP2C19 Supersomes, luciferin-H EGE luminescence, 30 min; inhibition, % at 5 µM; 21% of 96,000 active;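 active means CYP2C19 inhibition above a set limit at 5 µM in the primary screen, cut at about 50% in these data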;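 further: plate controls were negative control wells for no effect and 2.5 mM tranylcypromine positive control for full effect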
Starred values were filed as active, the others as inactive; / = no result shown. This is a sample that favours compounds with a hit; in the whole collection about 27% have one here.

SMILES | CYP2C19 act | CYP2C9 activ | CYP2C9 inh | Cav32 inh | HIV Rev-RRE inh | CYP2C19 inh
c1ccc2c(c1)ncn2-c1ncnc2sc3c(c12)CCCC3 | 0.3 | 0.7 | 32.4 | -1.29 | 4.1 | 69.9*
CCNCc1cc(Br)c(OCC(=O)Nc2ccccc2)c(OC)c1 | / | / | / | -0.0358 | 2.3 | /
COc1ccccc1NC(=O)c1ccc(S(=O)(=O)N2CCCC2)cc1 | 1 | 0.8 | 23.5 | / | 2.1 | 4.6
Cn1c(SCc2ccccc2)nnc1-c1cccs1 | 0.6 | 1.1 | -7.9 | 0.0168 | 4.8 | 40.8
COc1cccc(CSc2nnc(-c3ccco3)n2C)c1 | 0.1 | 0.8 | 16.6 | 0.1 | 5.5 | 95.0*
CN1CCC(=NNC(=O)C(=O)NC(C)(C)C)CC1 | 0.7 | 0.4 | 55.4* | -0.252 | 8.1 | 31.3
COc1ccc(S(=O)(=O)N(CCCN2CCCC2=O)Cc2cc3cc(C)c(C)cc3[nH]c2=O)cc1 | 0.8 | 0.3 | 67.6* | / | 8.0 | 22.5
COCCNC(=O)C(c1ccc(C)o1)N(CC1CCCO1)C(=O)Cn1nnc2ccccc21 (configuration not stated) | 1.1 | 1.1 | -5.0 | -0.0881 | -1.1 | -9.4
Cc1cc(NC(=O)c2cccc(COc3ccc(Br)cc3)c2)no1 | 0.9 | 1.1 | -8.7 | -0.746 | 4.1 | 14.4
O=C(NCc1cccnc1)c1ccc(COc2cccc3ccccc23)o1 | 0.5 | 1 | 1.7 | -2.88 | 4.5 | 52.8*
O=C(CCCN1C(=O)c2ccccc2C1=O)NCc1ccco1 | / | / | / | 0.121 | 2.6 | /
Cc1ccc2[nH]c(=O)c(CN(Cc3ccc4c(c3)OCO4)Cc3nnnn3C3CCCC3)cc2c1 | 0.6 | 0.4 | 61.0* | / | / | 42.0
CCCN(CC1CC1)C(=O)CSc1nnc(-c2cc(-c3cccs3)nc3ccccc23)o1 | 1 | 0.4 | 55.4* | -1.22 | 1.8 | 0.0
Cc1ccccc1NC(=O)Cc1nc(CSc2nnc(-c3ccc4c(c3)OCO4)o2)cs1 | 0.4 | 1.1 | -8.4 | -0.331 | 3.4 | 62.7*
Cn1cc(C(=O)c2cccc(Cl)c2Cl)cc1C(=O)O | 1.1 | 1.1 | -7.6 | 1.21 | 8.1 | -8.6
Cc1ccc(OCc2nc(-c3ccccc3)no2)c(C)c1 | 0.3 | 0.4 | 58.6* | 0.691 | 19.6 | 72.3*
COC(=O)c1ccc(NC(=O)c2cccc(OC)c2)cc1 | 0.5 | 1 | 2.3 | -0.186 | -1.3 | 48.7
O=c1c(-c2ccc(F)cc2)coc2c3c(ccc12)OCCO3 | 0.9 | 1 | 3.6 | 0.235 | 9.4 | 11.5
COc1ccccc1-c1noc(-c2ccccc2C(=O)Nc2ccccc2)n1 | 1.1 | 1 | 3.8 | -0.0253 | 3.5 | -8.7
Cn1cc(S(=O)(=O)CC(=O)N2CCc3ccccc32)c2ccccc21 | 0.3 | 0.6 | 42.0 | 0.0393 | 2.4 | 66.9*
O=C(O)C[C@@H](O)C(=O)O | / | / | / | 0.36 | / | /
CCN1C(=O)/C(=C/N2CCc3ccccc32)SC1=S | 0.9 | 1 | 1.9 | -3.15 | 17.5 | 14.8
Cc1c(OCc2nn[nH]n2)ccc2c(-c3ccccc3)cc(=O)oc12 | 0 | 0 | 98.3* | / | -0.6 | 95.3*
Cc1cc(Nc2ncc(Cl)cc2Cl)n[nH]1 | 0.3 | 0.9 | 6.1 | -0.617 | 9.0 | 70.6*
Cc1ccc(N2C(=O)c3n[nH]c(C)c3C2c2ccccn2)cc1 (configuration not stated) | 0.8 | 0.8 | 18.2 | / | 0.8 | 16.6
SMILES | CYP2C19 act | CYP2C9 activ | CYP2C9 inh | Cav32 inh | HIV Rev-RRE inh | CYP2C19 inh
Cc1ccc(C)c(-n2nnnc2SCC(=O)c2ccc3c(c2)NC(=O)CO3)c1 | 0.4 | 2.5* | -153.7 | -0.682 | 0.9 | 56.2*
CCC(C)N(C(=O)C(F)(F)F)C(C(=O)NC1CCCCC1)c1ccncc1 (configuration not stated) | / | / | / | 0.442 | 0.6 | /
NC(=O)c1ccccc1OCC(=O)NC12CC3CC(CC(C3)C1)C2 | 0.9 | 1.2 | -16.6 | 0.109 | 1.1 | 12.0
CCSC1=N/C(=C\c2ccc(C(=O)O)cc2)C(=O)S1 | 0.9 | 1 | 2.4 | -0.188 | 5.9 | 6.2
COc1ccc(S(=O)(=O)N2CCCN(Cc3cccc(F)c3)CC2)cc1 | 0.4 | 1.6 | -55.0 | 0.271 | 7.2 | 60.4*
CCN(CC)CCNC(=O)c1ccccn1 | 0.9 | 1 | 4.2 | -0.117 | 10.0 | 6.2
Cc1noc(C)c1COc1ccc(C(=O)OCC(=O)NC(=O)C2COc3ccccc3O2)cc1 (configuration not stated) | 0.9 | 0.6 | 40.7 | 0.274 | 8.3 | 13.8
CCC(=O)Nn1cnc2c(c1=O)C1(CCCCC1)Cc1ccccc1-2 | 0.6 | 1.1 | -8.7 | -1.23 | 7.3 | 42.3
O=C(Cn1c(=O)n(Cc2ccco2)c(=O)c2c3c(sc21)CCCCC3)c1ccccc1 | 0.6 | 0.5 | 53.0* | -1.89 | 1.6 | 36.9
COc1ccc(C)cc1S(=O)(=O)N(CC(N)=O)Cc1ccccc1 | 0 | 0.7 | 33.2 | -0.00296 | 1.8 | 98.6*
COc1ccccc1NC(=O)N1c2ccc(F)cc2CCC1C (configuration not stated) | 1 | 1 | 1.4 | -5.1* | 2.9 | 4.2
CC1CCc2cc(F)ccc2N1C(=O)c1ccc2c(c1)OCO2 (configuration not stated) | 0.4 | 0.7 | 25.5 | -3.06 | 7.2 | 62.2*
OC(c1ccccc1)c1nc2ccccc2s1 (configuration not stated) | 0.3 | 1.1 | -10.8 | -1.19 | 7.8 | 65.3*
CCOc1c(OC)cccc1C1CC(=O)Nc2cc3c(cc21)OCCO3 (configuration not stated) | 0.1 | 0.3 | 69.7* | -0.594 | / | 93.9*
CCOC(=O)C1=C(C)N(C)C(=O)NC1c1c(C)nn(-c2ccc(C)cc2)c1Cl (configuration not stated) | 0.2 | 0.3 | 74.2* | -1.9 | 2.7 | 83.4*
CC(C(=O)NCC1CCCO1)n1cccc1C(=O)c1ccccc1 (configuration not stated) | 0.9 | 0.9 | 8.3 | 0.285 | 4.0 | 11.1
COc1cc(C(=O)NS(=O)(=O)c2ccccc2C)ccc1Cc1cn(C)c2ccc(NC(=O)OC3CCCC3)cc12 | / | / | / | -5.9* | / | /
c1ccc2c(SCc3cn4cccnc4n3)ncnc2c1 | 0.5 | 1 | 2.5 | 0.912 | -1.1 | 54.0*
CCN1C(=O)c2ccccc2S(=O)c2ccc(C(=O)N3CCCCCC3)cc21 (configuration not stated) | 1.1 | 1.1 | -5.6 | / | 3.0 | -14.3
Cc1ccc(C2=CC(c3ccccc3)n3ncnc3N2)cc1 (configuration not stated) | / | / | / | -0.739 | / | /
O=C(Nc1nnc(SCc2ccc(Cl)cc2)s1)c1ccco1 | 0.8 | 0.8 | 20.4 | -0.502 | 6.0 | 18.2
O=C(O)c1ccccc1-c1ccccc1C(=O)NCc1ccco1 | 1.1 | 1 | -1.4 | / | 8.1 | -13.7
COc1ccc(/C=C/C(=O)c2ccccc2)cc1COc1ccccc1F | 0.6 | 0.3 | 74.5* | -4.15* | 15.4 | 40.8
O=C(NC1CCCC1)C(c1cccs1)N(Cc1ccco1)C(=O)c1csnn1 (configuration not stated) | 0.7 | 0.9 | 10.9 | 0.209 | 2.1 | 25.4
O=C(NC1CCCCC1)C(c1ccncc1)N(Cc1ccc2c(c1)OCO2)C(=O)c1cnsn1 (configuration not stated) | / | / | / | -0.899 | 2.5 | /
COc1ccc(NC(=O)CCn2nc(C)cc2C)cc1 | 0.3 | 1.4 | -43.3 | 1.2 | / | 68.4*
CCc1nnc2sc(-c3ccc(NC(=O)c4ccc5c(c4)OCCO5)cc3)nn12 | 0.8 | 0.7 | 31.1 | 0.393 | -5.3 | 15.7
